Legend:
[1] = Induction of singlet oxygen production in DMSO assessed as DPBF absorption intensity (reference value: 100%); type: functional
How it was run: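 DPBF (50 µM in DMSO) was mixed with 1 µM photosensitizer in the dark. Samples were irradiated at 660 nm, 50 mW, 2 J/cm² for 40 s. Singlet oxygen was read as the decay of normalized DPBF absorbance at 418 nm relative to a DPBF-only control.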

ASPC1 = test: Phototoxicity in human AsPC1 cells assessed as reduction in cell viability preincubated for 3 hrs followed by 9 J/cm2 laser light irradiation and measured after 72 hrs by MTT assay; type: functional, cell-based; settings: ASPC1, light or radiation study
How it was run: (§1)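 Cells were seeded at 5.0 x 10^3 per well and incubated overnight at 37 °C. AsPC-1 was in RPMI-1640 and MIA PaCa-2/PANC-1 in DMEM, with 10% FBS. Cells took up compound for 3h, then received 660 nm laser light (50 mW, 9 J/cm²).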

[2] = Selectivity index, ratio of IC50 for dark toxicity in human AsPC1 cells to IC50 for phototoxicity in human AsPC1 cells; type: cell-based; settings: read-out: Ratio IC50
How it was run: (§2)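 The ratio is the dark-toxicity IC50 over the phototoxicity IC50 in the same cell line, both from 72h MTT. The dark arm received no light. The photo arm was irradiated at 660 nm, 50 mW, 9 J/cm² after 3h compound exposure.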

[3] = Dark toxicity in human PANC1 cells assessed as reduction in cell viability after 72 hrs by MTT assay; type: cell-based, PANC-1
How it was run: (§3)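 AsPC-1 cells were grown in RPMI-1640, and MIA PaCa-2 and PANC-1 in DMEM, each with 10% FBS and 1% penicillin/streptomycin. 5.0 x 10^3 cells were seeded and left overnight at 37 °C. They were exposed to 0-300 µM compound for 3h without laser irradiation, then held 72h in the dark at 37 °C, 5% CO₂. Viability was read by MTT.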

[4] = Selectivity index, ratio of IC50 for dark toxicity in human PANC1 cells to IC50 for phototoxicity in human PANC1 cells; type: cell-based, PANC-1; settings: read-out: Ratio IC50; how it was run: as §2
[5] = Dark toxicity in human MIAPaCa2 cells assessed as reduction in cell viability after 72 hrs by MTT assay; type: cell-based, MIA PaCa-2; how it was run: as §3
[6] = Dark toxicity in human AsPC1 cells assessed as reduction in cell viability after 72 hrs by MTT assay; type: cell-based; how it was run: as §3
MIA PaCa-2 = test: Phototoxicity in human MIAPaCa2 cells assessed as reduction in cell viability preincubated for 3 hrs followed by 9 J/cm2 laser light irradiation and measured after 72 hrs by MTT assay; type: functional, cell-based; settings: MIA PaCa-2, light or radiation study; how it was run: as §1
[7] = Selectivity index, ratio of IC50 for dark toxicity in human MIAPaCa2 cells to IC50 for phototoxicity in human MIAPaCa2 cells; type: cell-based, MIA PaCa-2; settings: read-out: Ratio IC50; how it was run: as §2
[8] = Drug uptake in human AsPC1 cells at 5 uM after 3 to 24 hrs by FACS analysis; type: ADME, cell-based; settings: aspc1, 5 µM
How it was run: (§4)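 AsPC-1 cells (2 x 10^5) were seeded and kept in the dark at 37 °C for 24h. They were then incubated with 5 µM compound for 30 min to 24h. Cells were harvested by trypsin, washed three times in PBS and resuspended in PBS. Uptake was read as mean fluorescence intensity by FACS.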

[9] = Solubility of the compound in 2% DMSO/98% de-ionized water at 8.7 uM; type: physicochemical; settings: buffer
[10] = Drug uptake in human AsPC1 cells at 5 uM by FACS analysis; type: ADME, cell-based; settings: aspc1, 5 µM, TDE = time-dependent effect; how it was run: as §4
PANC-1 = test: Phototoxicity in human PANC1 cells assessed as reduction in cell viability preincubated for 3 hrs followed by 9 J/cm2 laser light irradiation and measured after 72 hrs by MTT assay; type: functional, cell-based; settings: PANC-1, light or radiation study; how it was run: as §1
[11] = Solubility of the compound in 2% DMSO/98% de-ionized water at 16 uM; type: physicochemical; settings: buffer

| SMILES | Activity [1] [%] | IC50 (ASPC1) [µM] | selectivity ratio [2] | IC50 at 72 h [3] [µM] | selectivity ratio [4] | IC50 at 72 h [5] [µM] | IC50 at 72 h [6] [µM] | IC50 (MIA PaCa-2) [µM] | selectivity ratio [7] | Drug uptake [8] | solubility [9] | Drug uptake [10] | IC50 (PANC-1) [µM] | solubility [11] |
| --- | --- | --- | --- | --- | --- | --- | --- | --- | --- | --- | --- | --- | --- | --- |
| C=Cc1c(C)c2cc3nc(c(CC(=O)OC)c4[nH]c(cc5nc(cc1[nH]2)C(C)=C5CC)c(C)c4C(=O)NCCCNC(=O)CCCC(=O)Oc1ccc(/C=C/C(=O)CC(=O)/C=C/c2ccc(O)c(OC)c2)cc1OC)C(CCC(=O)OC)C3C (stereo unspecified) | 7.39 | 5.74 | > 52.3 | > 300 | > 65.5 | 200 | > 300 | 4.2 | 47.6 | Active | Soluble | Tde | 4.58 | – |
| C=Cc1c(C)c2cc3nc(c(CC(=O)O)c4[nH]c(cc5nc(cc1[nH]2)C(C)=C5CC)c(C)c4C(=O)O)C(CCC(=O)O)C3C (stereo unspecified) | 9.88 | 19.5 | 6.45 | 67 | 6.6 | 89 | 126 | 15.8 | 5.61 | – | – | Tde | 10.1 | Soluble |
| CN(C)c1ccc2nc3ccc(=[N+](C)C)cc-3sc2c1 | 33.9 | – | – | – | – | – | – | – | – | – | – | – | – | – |

— ChEMBL document CHEMBL4145531, “Synthesis of novel Chlorin e6-curcumin conjugates as photosensitizers for photodynamic therapy against pancreatic carcinoma” (Eur J Med Chem, 2018)
